Measurements: PubChem BioAssay AID463079 (The Scripps Research Institute Molecular Screening Center, 2010)
Out of some 330,000 compounds screened, about 2,000 (0.61%) were called active. Many of the other results were omitted from the sample, so actives are more common in it than they were. Values without a mark were called inactive.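 Rule for the calls: active = inhibition above that plate's mean sample inhibition plus 3 SD (cut at about 26% in these data); inactive = the rest.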

Assay: ATP-evoked calcium signal inhibitors, parental CHO, primary screen, counter-screen for OX1R antagonist project, cell-based, fluorescence, Fluo-8 calcium dye (AID 463079);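 note: 0% = ATP-challenged DMSO wells and 100% = DMSO wells without ATP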
Conditions: parental CHO-K1, ATP-induced calcium, Fluo-8 fluorescence; at 5.6 µM; hits give high values
Summary of the method: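 test system = CHO parental line | reagent = ATP stimulus | measured by = intracellular calcium via Fluo-8 no-wash fluorescent dye | control set = ATP and no-ATP DMSO wells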
`CCCC(C)C(=O)OCC(=O)Nc1c(Br)cc(C)cc1Br` (configuration not stated) gave an inhibition of -8.47%.
For `COC(=O)c1sc(-c2ccc(C(C)(C)C)cc2)cc1NC(=O)/C=C/C(=O)O`, the inhibition was 38.8% (active).
Work on `CCOCc1nnc(NC(=O)CCS(=O)(=O)Cc2ccccc2)s1` yielded an inhibition of 3.73%.
In the case of `Cc1cc(N2C(=O)C(O)=C(C(=O)c3ccc(C)o3)C2c2ccc(OCc3ccccc3)cc2)no1` (configuration not stated), the inhibition is reported as -17.5%.
With `Cc1ccc(S(=O)(=O)N(CC(=O)N2CCc3ccccc3C2)c2cccc(Cl)c2)cc1` the inhibition was -23.4%.
In the case of `Oc1c(Cl)cc(Cl)c(Cl)c1Cc1c(O)c(Cl)cc(Cl)c1Cl`, the inhibition is reported as 70.6% (active).
`O=C(Nc1cccc(F)c1)N1C2CCC1CC(O)(c1cccnc1)C2` (configuration not stated) showed an inhibition of -8.22%.
Work on `CCN(CC)C(=O)N(CC)Cc1ccccc1` yielded an inhibition of -0.04%.
Compound `CN1CCC(=NNC(=O)CN(c2cccc(Cl)c2)S(C)(=O)=O)CC1` has an inhibition of -9.11%.
In the case of `Oc1oc(-c2ccccc2Br)nc1/C=N/c1ccccn1`, the inhibition is reported as 1.24%.
In the case of `COc1ccc(S(=O)(=O)N2CCN(c3ncnc4c(-c5ccccc5)nsc34)CC2)cc1`, the inhibition is reported as -9.64%.
In the case of `COc1ccc(NC(=O)CC2C(=O)OCC3CCCCN32)cc1Cl` (configuration not stated), the inhibition is reported as -17.2%.
With `COCCN(C(=O)CCC(=O)Nc1nccs1)C(C(=O)NCCC(C)C)c1ccc(F)cc1` (configuration not stated) the inhibition was -13%.
With `COc1cc(/C(=C/c2ccccc2)c2ccccc2)c2c(c1)oc1ccccc12` the inhibition was -12.8%.
For `CCCC(C(=O)n1nc(C)cc1C)C(NS(=O)(=O)c1ccc(C)cc1)c1ccccc1` (configuration not stated), the inhibition was 40.6% (active).
`Cc1ccc(S(=O)(=O)Nc2ccc(F)c(S(=O)(=O)N3CCOCC3)c2)cc1` showed an inhibition of -18.4%.
With `CCCCn1c(SCC(=O)N2CCC(C(=O)OCC)CC2)nc2cc(S(N)(=O)=O)ccc21` the inhibition was -21.9%.
In the case of `Cn1nccc1CNC(=O)c1ccnn1C`, the inhibition is reported as 7.66%.
With `O=C(c1ccc(Br)o1)N1CCN(CCOc2ccccc2)CC1` the inhibition was -7.03%.
In the case of `CCCOC(=O)c1[nH]c2c(c1C)C(=O)CC(c1cc(OC)c(OC)c(OC)c1)C2` (configuration not stated), the inhibition is reported as 33.7% (active).
Work on `Cc1nn(C)cc1C(=O)c1ccccc1` yielded an inhibition of -6.65%.
Compound `COc1ccc(S(=O)(=O)Nc2cccnc2)c(Cl)c1Cl` has an inhibition of -1.47%.
In the case of `Cc1cc(OCCCN2CCN(Cc3ccccc3)CC2)ccc1[N+](=O)[O-]`, the inhibition is reported as 18.6%.
`CC(=O)N1c2ccc(S(=O)(=O)N3CCCC(C(=O)Nc4cccc(Cl)c4)C3)cc2CC1C` (configuration not stated) gave an inhibition of -6.72%.
For `CN(CC(=O)Nc1cccc(F)c1)CC(=O)Nc1cccc([N+](=O)[O-])c1`, the inhibition was -2.05%.
Work on `O=C(COc1ccc(Cl)cc1)NC(=S)Nc1ccccc1N1CCOCC1` yielded an inhibition of -32%.
In the case of `CNS(=O)(=O)c1ccc(C(=O)NCC(=O)NCCc2ccc3c(c2)OCCO3)cc1`, the inhibition is reported as -17.8%.
For `COc1cc(C(=O)N2C(=O)c3cccc(N)c3C2=O)cc(OC)c1OC`, the inhibition was -9.7%.
Compound `C[C@H](NC(=O)OC(C)(C)C)c1nnc(SCC(=O)Nc2ccc(Br)cc2)o1` has an inhibition of -14.8%.
For `CCCCn1c(SCC(=O)N2CCCC2=O)nc2cc(S(N)(=O)=O)ccc21`, the inhibition was -0.51%.
In the case of `O=C(Cn1ccc2cc(S(=O)(=O)N3CCCC3)ccc21)NCc1ccccc1`, the inhibition is reported as -3.13%.
With `Cc1ccc(C)c(S(=O)(=O)N2CCN(c3ncnc4sccc34)CC2)c1` the inhibition was 62.3% (active).
Work on `CC(=O)c1c(C)[nH]c(C(=O)OCC(=O)Nc2c(C)cccc2C)c1C` yielded an inhibition of -7.2%.
Compound `CC(C)(C)n1cnnc1Sc1ccc([N+](=O)[O-])cn1` has an inhibition of -10.8%.
In the case of `Cc1ccc(-c2cccc([C@H]3[C@@H]4C=CC[C@@H](C)[C@@H]4C(=O)N3Cc3ccccc3)c2)cc1`, the inhibition is reported as -46.9%.
With `CCCCCCCCCCOC(=O)Cn1c(COc2cccc(OC)c2)[n+](C)c2ccccc21` the inhibition was 43.2% (active).
For `Cc1cccc(C(=O)OCC(=O)Nc2sc3c(c2C#N)CCC3)c1`, the inhibition was -1.94%.
For `O=[N+]([O-])/C=C/c1ccc2c(ccn2Cc2ccccc2)c1`, the inhibition was 42% (active).
`O=S(N1CCCCCC1)C12CC3CC(CC(C3)C1)C2` (configuration not stated) gave an inhibition of -6.89%.
Compound `CCc1ccc2ncc(C(=O)c3ccccc3)c(N3CCOCC3)c2c1` has an inhibition of -4.24%.
In the case of `N#Cc1ccc(Oc2ccc(C(F)(F)F)cc2NC(=O)c2ccc(F)cc2)cc1`, the inhibition is reported as -13.8%.
In the case of `N#C/C(=C/c1ccc(Cl)cc1)NC(=O)c1ccccc1`, the inhibition is reported as 50.3% (active).
For `CCOC(=O)c1c(C)[nH]c(C(=O)COc2ccc3c(c2)OCO3)c1C`, the inhibition was 39.2% (active).
`O=C1OCCN1C(=O)[C@H]1[C@H](c2ccccc2)C(c2ccc(F)cc2)=NN1c1ccccc1` showed an inhibition of -16.7%.
`CC(C(=O)c1ccc(-c2ccccc2)cc1)[n+]1cccc(Br)c1` (configuration not stated) gave an inhibition of -2.14%.
In the case of `O=C(Nc1ccc2ccccc2c1)Nc1ccc2snnc2c1`, the inhibition is reported as 55.2% (active).
`CCc1cccc(NC(=S)N(CCN(C)C)C2CCN(C(C)C)CC2)c1` showed an inhibition of 1.41%.
With `CC(C)Cc1cc(C(=O)Nc2cc(Br)ccc2O)no1` the inhibition was 43% (active).
`COC(=O)Cn1c(=NC(=O)c2cc(OC)c(OC)c(OC)c2)sc2cc(OC)ccc21` showed an inhibition of -4.35%.
`CC1(C)CC[C@]2(C(=O)O)CC[C@]3(C)C(=CCC4[C@@]5(C)CC[C@H](O)C(C)(C)C5[C@H](O)C[C@]43C)[C@@H]2C1` (some centres not stated) showed an inhibition of -9.31%.
For `CCOC(=O)[C@H]1[C@H]2COc3ccccc3[C@@H]2N2C(=O)CN(Cc3ccccc3)C(=O)[C@@]12C`, the inhibition was -31.8%.
`COc1cccc(OC)c1C(=O)N1CCN(Cc2cccnc2)CC1` showed an inhibition of 2.69%.
With `Cn1c(Cc2cccc3ccccc23)nnc1SCC(=O)N1CCN(c2cccc(Cl)c2)CC1` the inhibition was -6.75%.
With `CC(C)(C)CN1C(=O)C(=O)NC[C@H]1Cc1cccc2ccccc12` the inhibition was -9.71%.
For `CCN1/C(=C/c2ccc3ccc(C)cc3[n+]2CC)Sc2ccccc21`, the inhibition was 80.2% (active).
Compound `CC(C)CNC(=O)c1cc(-c2ccc(Br)cc2)on1` has an inhibition of -10.3%.
For `CC(=O)c1cccc(OCc2cc(C(=O)NC(C)Cc3cccnc3)no2)c1` (configuration not stated), the inhibition was -20%.
`Cc1cc(C)n(CCC(=O)N2CCN(S(=O)(=O)c3ccc(C)c(C)c3)CC2)n1` gave an inhibition of -19%.
In the case of `COC(=O)Cn1cc(/C=C/[N+](=O)[O-])c2ccccc21`, the inhibition is reported as -9.14%.
For `CCCCNC(=O)C(C)N(CCN(C)C)C(=O)CCCCCN1C(=O)NC(c2ccc(Cl)cc2)C(C(=O)OCc2ccccc2)=C1C` (configuration not stated), the inhibition was -17%.
`COc1cc(F)c(C2=CC(=O)CC(C)(C)C2)cc1F` gave an inhibition of -13.2%.
Work on `O=C(/C=C/c1cccc([N+](=O)[O-])c1)NCCSCc1ccco1` yielded an inhibition of -15.3%.
Compound `Cc1cc(C(=O)NC2CC(C)(C)Cc3c2cnn3-c2ccccc2)n[nH]1` (configuration not stated) has an inhibition of -10.2%.
With `O=C(c1ccccc1Cl)N(Cc1ccccc1F)N1C(=O)CCCC1=O` the inhibition was 6.42%.
In the case of `O=c1c2ccccc2nc2n1C(CSCc1cccc(C(F)(F)F)c1)CS2` (configuration not stated), the inhibition is reported as 40.1% (active).
`COc1ccc(NC(=O)CC2SC(N3CCCCC3)=NC2=O)cc1OC` (configuration not stated) gave an inhibition of -5.72%.
`COc1cccc(OCc2nnc3n2N=C(c2ccccc2)C(CC(=O)O)S3)c1` (configuration not stated) showed an inhibition of -2.16%.
